# Active and inactive are the calls of the source. The calls are words filed in the database; no cut-off is given here.
# Key:
# Mus musculus = test: Toxicity in Plasmodium berghei-infected mouse assessed as mortality at split dose of 80 mg/kg/day, po for 3 days; type: organism-based; design: route oral; conditions: in vivo, 72 h
# Plasmodium falciparum [1] = test: Antimalarial activity against Plasmodium falciparum at 1 nM assessed as parasite growth after 3.5 hrs; type: functional
# Summary of the method: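 Infected erythrocytes were exposed to compound for 3.5 h, washed, and returned to culture. Parasite growth was compared with matched controls after 48 h.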
# Plasmodium falciparum [2] = test: Antimalarial activity against chloroquine-resistant Plasmodium falciparum FVO infected in Aotus lemurinus […] monkey assessed as reduction in parasitemia at 16 mg/kg/day, po for 3 days; type: functional, organism-based
# Plasmodium falciparum [3] = test: Antimicrobial activity against Plasmodium falciparum W2 at […] in presence of 4 mg/kg chloroquine; type: functional
# Plasmodium berghei [4] = test: Antimalarial activity against Plasmodium berghei infected in mouse assessed as effect on cure rate at 320 mg/kg/day for 3 days; type: functional, organism-based
# Summary of the method: (§1)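 Mice were infected ip with 10^6 P. berghei-parasitized erythrocytes. The compound was given orally once daily on days 3, 4 and 5 post-infection in hydroxyethylcellulose-Tween 20 vehicle, alone or together with chloroquine, with 5 mice per dose group. Parasitemia (%) was read on days 3 and 6, and cures were counted as animals cured out of 5.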
# Plasmodium berghei [5] = test: Antimalarial activity against Plasmodium berghei infected in mouse assessed as parasitemia level at 160 mg/kg/day for 3 days measured on day 6 in presence of 2 mg/kg/day chloroquine (reference value: 37%); type: functional; summary of the method: as §1
# Plasmodium berghei [6] = test: Antimalarial activity against Plasmodium berghei infected in mouse assessed as parasitemia level at split dose of 40 mg/kg/day, po for 3 days measured on day 6 relative to control; type: functional
# Summary of the method: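 Blood-stage P. berghei model: mice inoculated ip with 10^6 parasitized erythrocytes. Oral treatment for 3 days, with the daily dose split, in hydroxyethylcellulose-Tween 20 vehicle. Day-6 parasitemia expressed as a fraction of control parasitemia.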
# Plasmodium berghei [7] = test: Antimalarial activity against Plasmodium berghei infected in mouse assessed as parasitemia level at single dose of 20 mg/kg/day, po for 3 days measured on day 6 relative to control; type: functional
# Summary of the method: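 Mice infected intraperitoneally with 10^6 P. berghei-parasitized erythrocytes. Drug given orally once daily on days 3, 4 and 5 post-infection in hydroxyethylcellulose-Tween 20 vehicle, 5 mice per dose group. Parasitemia measured on day 6 and expressed as a fraction of untreated control parasitemia.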
# Plasmodium falciparum [8] = test: Antimicrobial activity against Plasmodium falciparum W2 at […] in presence of mefloquine; type: functional
# Summary of the method: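 In vitro fixed-ratio isobologram using a SYBR green I fluorescence assay. […] IC50s were standardized and FIC50 and ΣFIC50 calculated by the Berenbaum method. Reported as the average ΣFIC across dilutions or the average maximum ΣFIC, from at least 2 experiments.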
# Plasmodium berghei [9] = test: Antimalarial activity against Plasmodium berghei infected in mouse assessed as parasitemia level at 3.2 mg/kg/day for 3 days measured on day 6 (reference value: 37%); type: functional
compound,measurement,setting,value
Nc1cccc(-c2csc(NC(=O)CCCCCCC(=O)NO)n2)c1,Activity,Mus musculus,Non-toxic
same,Activity,Plasmodium falciparum [1],<=40%
same,inhibition,Plasmodium falciparum [2],inactive
same,fractional inhibitory concentration index (FICI),Plasmodium falciparum [3],1.9
same,Activity,Plasmodium berghei [4],inactive
same,Activity,Plasmodium berghei [5],0.36%
same,fold change (FC),Plasmodium berghei [6],0.32
same,fold change (FC),Plasmodium berghei [7],0.57
same,fractional inhibitory concentration index (FICI),Plasmodium falciparum [8],2.1
same,Activity,Plasmodium berghei [9],40%
